Reference: ChEMBL document CHEMBL4622973, “Discovery of Potent Small-Molecule SIRT6 Activators: Structure-Activity Relationship and Anti-Pancreatic Ductal Adenocarcinoma Activity” (J Med Chem, 2020)

Legend:
[1] = biological target: T1, NAD-dependent protein deacylase sirtuin-6 (Homo sapiens, UniProt Q8N6T7); assay: Activation of N-terminal his-tagged human SIRT6 expressed in Escherichia coli M15 [pREP4] assessed as increase in peptide demyristoylation incubated for 120 mins using Ac-EALPKK(Myr)-AMC substrate by FDL assay relative to control
How it was run: (§1)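 Demyristoylation: 1 µM recombinant SIRT6 preincubated with compound for 20 min at 37 °C in 50 mM Tris-HCl pH 8.0, BSA 1 mg/mL, 1 mM DTT, with 10 µM Ac-EALPKK(Myr)-AMC. Fluorescence read. Mean ± s.d., triplicate wells, three independent experiments.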

[2] = biological target: T1, NAD-dependent protein deacylase sirtuin-6; assay: Activation of N-terminal his-tagged human SIRT6 expressed in Escherichia coli M15 [pREP4] assessed as increase in peptide demyristoylation at 20 uM incubated for 120 mins using Ac-EALPKK(Myr)-AMC substrate by FDL assay relative to control
How it was run: as §1, with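 “Ac-EALPKK(Myr)-AMC. Started with 1 mM NAD and run 120 min at 37 °C. Developed 120 min at 37 °C with 5 mg/mL trypsin/8 mM nicotinamide.” for “Ac-EALPKK(Myr)-AMC.”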

T1 sequence (Q8N6T7 whole entry): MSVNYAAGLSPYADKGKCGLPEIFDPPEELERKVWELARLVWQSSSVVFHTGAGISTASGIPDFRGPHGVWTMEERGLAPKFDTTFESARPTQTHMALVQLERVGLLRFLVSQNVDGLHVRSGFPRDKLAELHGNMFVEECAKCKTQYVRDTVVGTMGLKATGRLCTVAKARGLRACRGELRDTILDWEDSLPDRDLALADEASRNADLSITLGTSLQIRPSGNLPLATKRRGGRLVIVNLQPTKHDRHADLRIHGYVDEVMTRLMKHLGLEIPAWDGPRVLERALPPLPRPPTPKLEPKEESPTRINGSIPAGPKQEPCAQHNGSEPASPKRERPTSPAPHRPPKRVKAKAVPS

| Compound | EC1.5 [1] [µM] | Activity [2] [%] |
| --- | --- | --- |
| COc1ccc(-c2cc(C(=O)Nc3cccc(Cl)c3Cl)c3ccccc3n2)cc1OC | 5.97 | 224 |
| COc1ccc(-c2cc(C(=O)NC(c3ccccc3)c3ccccc3)c3ccccc3n2)cc1OC | 5.97 | 276 |
| COc1ccc(-c2cc(C(=O)Nc3cc(S(N)(=O)=O)ccc3C)c3ccccc3n2)cc1OC | – | 95.5 |
| O=C(Nc1cc(C(F)(F)F)ccc1Cl)c1cc(-c2cccs2)nc2ccccc12 | – | 130 |
| COc1ccc(-c2cc(C(=O)NCc3ccc(F)cc3)c3ccccc3n2)cc1OC | 19.5 | 168 |
| Cc1c(Cl)cccc1NC(=O)c1cc(-c2cc3ccccc3o2)nc2ccccc12 | 9.01 | 205 |
| O=C(NC(c1ccccc1)c1ccccn1)c1cc(-c2cc3ccccc3o2)nc2ccccc12 (stereo not drawn) | 7.59 | 321 |
| Cc1ccc(-c2cc(C(=O)Nc3cc(C(F)(F)F)ccc3Cl)c3ccccc3n2)s1 | – | 141 |
| O=C(Nc1cc(C(F)(F)F)ccc1Cl)c1cc(C2CCCC2)nc2ccccc12 | – | 76.4 |
| COc1ccc(-c2cc(C(=O)Nc3cc(C(C)C)ccc3C)c3ccccc3n2)cc1OC | – | 131 |
| CCOc1ccc(NC(=O)c2cc(-c3cc4ccccc4o3)nc3ccccc23)cc1 | – | 109 |
| COc1ccc(-c2cc(C(=O)Nc3ccc(F)c([N+](=O)[O-])c3)c3ccccc3n2)cc1OC | – | 96.9 |
| O=C(Nc1cc(C(F)(F)F)cc(C(F)(F)F)c1)c1cc(-c2cc3ccccc3o2)nc2ccccc12 | 3.11 | 430 |
| COc1ccc(-c2cc(C(=O)N3CCN(C)CC3)c3ccccc3n2)cc1OC | – | 105 |
| O=C(Nc1cccc(F)c1)c1cc(-c2cc3ccccc3o2)nc2ccccc12 | 4.86 | 216 |
| COC(=O)c1c(NC(=O)c2cc(-c3ccc(OC)c(OC)c3)nc3ccccc23)sc2c1CCCC2 | – | 95.2 |
| O=C(Nc1cccc(Cl)c1Cl)c1cc(-c2cc3ccccc3o2)nc2ccccc12 | 20.7 | 163 |
| CCOc1ccc(NC(=O)c2cc(-c3ccc(OC)c(OC)c3)nc3ccccc23)cc1 | 10.3 | 166 |
| CCOC(=O)c1ccccc1NC(=O)c1cc(-c2ccc(OC)c(OC)c2)nc2ccccc12 | – | 118 |
| O=C(Nc1ccc(C(F)(F)F)cc1)c1cc(-c2cc3ccccc3o2)nc2ccccc12 | 5.17 | 335 |
| COc1ccc(-c2cc(C(=O)Nc3cc([N+](=O)[O-])ccc3Cl)c3ccccc3n2)cc1OC | – | 98.2 |

| Compound | EC1.5 [1] [µM] | Activity [2] [%] |
| --- | --- | --- |
| COc1ccc(-c2cc(C(=O)Nc3ccc(F)c(F)c3)c3ccccc3n2)cc1OC | – | 101 |
| COc1ccc(-c2cc(C(=O)Nc3ccc(S(N)(=O)=O)cc3)c3ccccc3n2)cc1OC | – | 131 |
| COc1ccc(-c2cc(C(=O)Nc3cccc(F)c3)c3ccccc3n2)cc1OC | – | 142 |
| COc1ccc(-c2cc(C(=O)Nc3cccc(Cl)c3)c3ccccc3n2)cc1OC | – | 104 |
| Cc1ccc(CNC(=O)c2cc(-c3cc4ccccc4o3)nc3ccccc23)cc1 | 14.5 | 208 |
| COc1ccc(-c2cc(C(=O)Nc3ccc(F)c(Cl)c3)c3ccccc3n2)cc1OC | – | 108 |
| COc1ccc(-c2cc(C(=O)NCc3ccccc3)c3ccccc3n2)cc1OC | – | 107 |
| Cc1ccc(-c2cc(C(=O)Nc3cc(C(F)(F)F)ccc3Cl)c3ccccc3n2)cc1 | – | 109 |
| COc1ccc(-c2cc(C(=O)NC3CCCC3)c3ccccc3n2)cc1OC | – | 124 |
| COc1ccc(-c2cc(C(=O)Nc3c(C)cc(C)cc3C)c3ccccc3n2)cc1OC | 4.77 | 284 |
| COc1ccc(-c2cc(C(=O)Nc3ccccc3F)c3ccccc3n2)cc1OC | – | 92.4 |
| O=C(Nc1cc(C(F)(F)F)ccc1Cl)c1cc(-c2cccnc2)nc2ccccc12 | – | 85.6 |
| COc1ccc(-c2cc(C(=O)Nc3ccc4ccccc4c3)c3ccccc3n2)cc1OC | – | 139 |
| COc1ccc(-c2cc(C(=O)NC34CC5CC(CC(O)(C5)C3)C4)c3ccccc3n2)cc1OC | – | 86.1 |
| COc1ccc(-c2cc(C(=O)Nc3ccccc3Br)c3ccccc3n2)cc1OC | – | 128 |
| COC(=O)c1c(NC(=O)c2cc(-c3ccc(OC)c(OC)c3)nc3ccccc23)sc(C)c1C | – | 101 |
| COc1ccc(-c2cc(C(=O)Nc3ccc(C)cc3)c3ccccc3n2)cc1OC | – | 98.3 |
| COc1ccc(-c2cc(C(=O)Nc3ccc(F)cc3)c3ccccc3n2)cc1OC | – | 104 |
| CCCNC(=O)c1cc(-c2ccc(OC)c(OC)c2)nc2ccccc12 | – | 99 |
| COc1ccc(-c2cc(C(=O)Nc3cccc4ccccc34)c3ccccc3n2)cc1OC | 7.44 | 327 |
| O=C(Nc1cc(C(F)(F)F)ccc1Cl)c1cc(-c2ccc3c(c2)OCCO3)nc2ccccc12 | 29.4 | 159 |

| Compound | EC1.5 [1] [µM] | Activity [2] [%] |
| --- | --- | --- |
| COc1ccc(-c2cc(C(=O)Nc3nc(-c4ccc(Cl)cc4)cs3)c3ccccc3n2)cc1OC | – | 91 |
| COc1cc(NC(=O)c2cc(-c3ccc(OC)c(OC)c3)nc3ccccc23)cc(OC)c1 | – | 103 |
| COc1ccc(-c2cc(C(=O)Nc3ccc(Cl)cc3)c3ccccc3n2)cc1OC | – | 98.7 |
| CCOC(=O)c1sc(NC(=O)c2cc(-c3ccc(OC)c(OC)c3)nc3ccccc23)nc1C | – | 90.3 |
| Cc1ccc(-c2cc(C(=O)Nc3cc(C(F)(F)F)ccc3Cl)c3ccccc3n2)c(C)c1 | – | 92.3 |
| O=C(Nc1cc(C(F)(F)F)ccc1Cl)c1cc(-c2ccc3c(c2)OCO3)nc2ccccc12 | 14.9 | 228 |
| COc1ccc(-c2cc(C(=O)Nc3nc4ccc(S(C)(=O)=O)cc4s3)c3ccccc3n2)cc1OC | – | 83.4 |
| O=C(Nc1cc(C(F)(F)F)ccc1Cl)c1cc(-c2ccco2)nc2ccccc12 | – | 141 |
| COc1ccc(-c2cc(C(=O)Nc3cc(C(F)(F)F)ccc3Cl)c3ccccc3n2)cc1 | 20.7 | 163 |
| COc1ccc(-c2cc(C(=O)Nc3cccc(Cl)c3C)c3ccccc3n2)cc1OC | 19 | 199 |
| COc1ccc(-c2cc(C(=O)Nc3cc(C(F)(F)F)ccc3Cl)c3ccccc3n2)cc1F | – | 91.2 |
| O=C(Nc1cc(C(F)(F)F)ccc1Cl)c1cc(C2CCCCC2)nc2ccccc12 | – | 82.4 |
| COc1ccc(-c2cc(C(=O)Nc3cc(C(F)(F)F)cc(C(F)(F)F)c3)c3ccccc3n2)cc1OC | 6.38 | 250 |
| COc1ccc(-c2cc(C(=O)Nc3sc(C)c(C)c3C#N)c3ccccc3n2)cc1OC | – | 95.1 |
| COC(=O)c1c(-c2ccc(C)cc2)csc1NC(=O)c1cc(-c2ccc(OC)c(OC)c2)nc2ccccc12 | – | 82.9 |
| COc1ccc(-c2cc(C(=O)Nc3ccc(F)cc3[N+](=O)[O-])c3ccccc3n2)cc1OC | – | 65.7 |
| COc1cccc2cc(-c3cc(C(=O)Nc4cc(C(F)(F)F)ccc4Cl)c4ccccc4n3)oc12 | 5.96 | 321 |
| O=C(Nc1ccc(Oc2ccccc2)cc1)c1cc(-c2cc3ccccc3o2)nc2ccccc12 | – | 118 |
| O=C(Nc1ccc(C(F)(F)F)cc1Cl)c1cc(-c2cc3ccccc3o2)nc2ccccc12 | 4.96 | 287 |
| COc1ccc(-c2cc(C(=O)Nc3ccc(Oc4ccccc4)cc3)c3ccccc3n2)cc1OC | 6.47 | 239 |
| COc1ccc(-c2cc(C(=O)Nc3cc(C)ccc3C)c3ccccc3n2)cc1OC | 5.61 | 313 |

| Compound | EC1.5 [1] [µM] | Activity [2] [%] |
| --- | --- | --- |
| COc1ccc(-c2cc(C(=O)NCc3ccc(C)cc3)c3ccccc3n2)cc1OC | 7.78 | 225 |
| COC(=O)[C@H]1C2CCC(CC2)[C@@H]1NC(=O)c1cc(-c2ccc(OC)c(OC)c2)nc2ccccc12 | – | 128 |
| O=C(NCc1ccc(F)cc1)c1cc(-c2cc3ccccc3o2)nc2ccccc12 | 2.19 | 482 |
| COc1ccc(-c2cc(C(=O)Nc3ccc(C(C)(C)C)cc3)c3ccccc3n2)cc1OC | – | 124 |
| COc1cc([N+](=O)[O-])ccc1NC(=O)c1cc(-c2ccc(OC)c(OC)c2)nc2ccccc12 | – | 101 |
| COc1ccc(-c2cc(C(=O)Nc3ccc(C)c(Cl)c3)c3ccccc3n2)cc1OC | – | 117 |
| COc1ccc(-c2cc(C(=O)Nc3ccc(C(F)(F)F)cc3)c3ccccc3n2)cc1OC | – | 142 |
| CCN(CC)c1ccc(NC(=O)c2cc(-c3ccc(OC)c(OC)c3)nc3ccccc23)cc1 | – | 83.3 |
| COc1ccc(-c2cc(C(=O)Nc3ccccc3Cl)c3ccccc3n2)cc1OC | – | 105 |
| O=C(Nc1ccc(Cl)c(Cl)c1)c1cc(-c2cc3ccccc3o2)nc2ccccc12 | – | 109 |
| CCOc1ccccc1NC(=O)c1cc(-c2ccc(OC)c(OC)c2)nc2ccccc12 | – | 95.2 |
| Cc1cc(C)c(NC(=O)c2cc(-c3cc4ccccc4o3)nc3ccccc23)c(C)c1 | 3.71 | 315 |
| COc1ccc(NC(=O)c2cc(-c3ccc(OC)c(OC)c3)nc3ccccc23)c([N+](=O)[O-])c1 | – | 87.2 |
| O=C(Nc1cc(C(F)(F)F)ccc1Cl)c1cc(-c2cc3ccccc3o2)nc2ccccc12 | 0.85 | 762 |
| COc1ccc(-c2cc(C(=O)Nc3ccc(C(F)(F)F)cc3Cl)c3ccccc3n2)cc1OC | 7.53 | 181 |
| COc1ccc(-c2cc(C(=O)Nc3cc(O)c(C(C)(C)C)cc3C(C)(C)C)c3ccccc3n2)cc1OC | – | 88.6 |
| O=C(Nc1cccc2ccccc12)c1cc(-c2cc3ccccc3o2)nc2ccccc12 | – | 119 |
| COc1cccc(NC(=O)c2cc(-c3ccc(OC)c(OC)c3)nc3ccccc23)c1 | – | 115 |
